Assay results reported in ChEMBL document CHEMBL1159330, “New diarylheptanoids and diarylheptanoid glucosides from the rhizomes of Tacca chantrieri and their cytotoxic activity” (J Nat Prod, 2002).
In brackets after ≈: the same amount, converted by molar mass.

Legend:
[1] = test system: HL-60; experiment: Cytotoxicity against human HL60 cells after 72 hrs by MTT assay; format: functional, cell-based; conditions: HL-60, 72 h
In short: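 HL-60 cells kept in RPMI 1640 with 10% heat-inactivated FBS, penicillin and streptomycin, 5% CO₂, 37 °C. Seeded at 4 × 10⁴ cells/mL, 196 µL per well, pre-incubated 24 h. Sample added in EtOH-H₂O (1:1) to final 0.1-10 µg/mL, solvent-only controls. Exposure 72 h. Triplicate. IC₅₀ = 50% drop in viable cells.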

[2] = test system: HSC-2; experiment: Cytotoxicity against human HSC2 cells by MTT assay; format: functional, cell-based
In short: (§1)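 HSC-2 grown in DMEM with 10% heat-inactivated FBS. HGF taken from a healthy person's gingival biopsy, explant-cultured, used at passages 5-7. Cells trypsinized, seeded at 6 × 10³ per well, grown 24 h. Washed with PBS, then compound for 24 h. Washed, 0.2 mg/mL MTT in DMEM/10% FBS for 4 h. Lysed in DMSO, A540 measured.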

[3] = Cytotoxicity against HGF by MTT assay; format: cell-based; conditions: Homo sapiens; in short: as §1

## COc1ccc(CC[C@@H](O)C[C@H](O)CCc2ccc(OC)c(OC)c2)cc1OC
[1]
  IC50: 4.9 µg/mL (≈ 12.1 µM)
[2]
  IC50: 6.6 µg/mL (≈ 16.3 µM)
[3]
  IC50: 174 µg/mL (≈ 430 µM)

## COc1cc(CC[C@@H](O)C[C@H](O)CCc2ccc(O)cc2)ccc1O
[1]
  IC50: > 10 µg/mL

## COc1cc(CC[C@@H](O)C[C@H](O)CCc2ccc(O)c(O)c2)ccc1O
[1]
  IC50: 4.1 µg/mL (≈ 11.3 µM)

## OC[C@H]1O[C@@H](O[C@H](CCc2ccc(O)c(O)c2)C[C@H](O)CCc2ccc(O)cc2)[C@H](O)[C@@H](O)[C@@H]1O
[1]
  IC50: 6.2 µg/mL (≈ 12.5 µM)
[2]
  IC50: 158 µg/mL (≈ 319 µM)
[3]
  IC50: 220 µg/mL (≈ 445 µM)

## Oc1ccc(CC[C@@H](O)C[C@H](O)CCc2ccc(O)c(O)c2)cc1O
[1]
  IC50: 1.8 µg/mL (≈ 5.17 µM)
[2]
  IC50: 54 µg/mL (≈ 155 µM)
[3]
  IC50: > 250 µg/mL

## COc1cc(CC[C@H](C[C@H](O)CCc2ccc(O)cc2)O[C@@H]2O[C@H](CO)[C@@H](O)[C@H](O)[C@H]2O)ccc1O
[1]
  IC50: > 10 µg/mL
[2]
  IC50: 160 µg/mL (≈ 315 µM)
[3]
  IC50: > 250 µg/mL

## COc1cc([C@@H]2c3cc4c(cc3[C@@H](O[C@@H]3O[C@@H]5CO[C@@H](C)O[C@H]5[C@H](O)[C@H]3O)[C@H]3COC(=O)[C@H]23)OCO4)cc(OC)c1O [ETOPOSIDE]
[1]
  IC50: 0.2 µg/mL (≈ 0.34 µM)
[3]
  IC50: > 200 µg/mL

## Oc1ccc(CC[C@@H](O)C[C@H](O)CCc2ccc(O)cc2)cc1 [(+)-HANNOKINOL]
[1]
  IC50: > 10 µg/mL
[2]
  IC50: 231 µg/mL (≈ 730 µM)
[3]
  IC50: 177 µg/mL (≈ 559 µM)

## COc1ccc(CC[C@@H](O)C[C@H](O)CCc2ccc(OC)c(OC)c2)cc1
[1]
  IC50: 5.5 µg/mL (≈ 14.7 µM)
[2]
  IC50: 3.9 µg/mL (≈ 10.4 µM)
[3]
  IC50: 176 µg/mL (≈ 470 µM)

## OC[C@H]1O[C@@H](O[C@H](CCc2ccc(O)cc2)C[C@H](O)CCc2ccc(O)c(O)c2)[C@H](O)[C@@H](O)[C@@H]1O
[1]
  IC50: 5.5 µg/mL (≈ 11.1 µM)
[2]
  IC50: 155 µg/mL (≈ 313 µM)
[3]
  IC50: > 250 µg/mL

## COc1ccc(CC[C@@H](O)C[C@H](O)CCc2ccc(OC)cc2)cc1
[1]
  IC50: 6.4 µg/mL (≈ 18.6 µM)
[2]
  IC50: 23 µg/mL (≈ 66.8 µM)
[3]
  IC50: 173 µg/mL (≈ 502 µM)

## COc1cc(CC[C@@H](O)C[C@@H](CCc2ccc(O)c(OC)c2)O[C@@H]2O[C@H](CO)[C@@H](O)[C@H](O)[C@H]2O)ccc1O
[1]
  IC50: > 10 µg/mL
[2]
  IC50: 198 µg/mL (≈ 368 µM)
[3]
  IC50: > 250 µg/mL

## Oc1ccc(CC[C@@H](O)C[C@H](O)CCc2ccc(O)c(O)c2)cc1
[1]
  IC50: 2.1 µg/mL (≈ 6.32 µM)
[2]
  IC50: 54 µg/mL (≈ 162 µM)
[3]
  IC50: 162 µg/mL (≈ 487 µM)

## OC[C@H]1O[C@@H](O[C@H](CCc2ccc(O)cc2)C[C@H](O)CCc2ccc(O)cc2)[C@H](O)[C@@H](O)[C@@H]1O
[1]
  IC50: > 10 µg/mL
[2]
  IC50: 157 µg/mL (≈ 328 µM)
[3]
  IC50: 213 µg/mL (≈ 445 µM)

## COc1cc(CC[C@@H](O)C[C@H](O)CCc2ccc(O)c(OC)c2)ccc1O
[1]
  IC50: > 10 µg/mL

## OC[C@H]1O[C@@H](O[C@H](CCc2ccc(O)c(O)c2)C[C@H](O)CCc2ccc(O)c(O)c2)[C@H](O)[C@@H](O)[C@@H]1O
[1]
  IC50: 3 µg/mL (≈ 5.88 µM)
[2]
  IC50: 92 µg/mL (≈ 180 µM)
[3]
  IC50: 189 µg/mL (≈ 370 µM)

## COc1cc(CC[C@H](C[C@H](O)CCc2ccc(O)c(O)c2)O[C@@H]2O[C@H](CO)[C@@H](O)[C@H](O)[C@H]2O)ccc1O
[1]
  IC50: 4.5 µg/mL (≈ 8.58 µM)
[2]
  IC50: 209 µg/mL (≈ 398 µM)
[3]
  IC50: > 250 µg/mL
